Measured values reported in ChEMBL document CHEMBL1158492, “Triazole inhibitors of Cryptosporidium parvum inosine 5'-monophosphate dehydrogenase” (J Med Chem, 2009).

Columns and labels:
[1] = biological target: T1, Inosine-5'-monophosphate dehydrogenase 2 (Homo sapiens, UniProt P12268); assay: Inhibition of human recombinant IMPDH2 expressed in Escherichia coli guaB assessed as NADH production at 5 uM by fluorescence assay
[2] = biological target: T2, Inosine-5'-monophosphate dehydrogenase (Cryptosporidium parvum, UniProt Q8T6T2); assay: Inhibition of Cryptosporidium parvum recombinant IMPDH expressed in Escherichia coli TX685 assessed as NADH production by fluorescence assay in absence of 0.05% fatty acid free bovine serum albumin
T2 sequence (Q8T6T2 whole entry): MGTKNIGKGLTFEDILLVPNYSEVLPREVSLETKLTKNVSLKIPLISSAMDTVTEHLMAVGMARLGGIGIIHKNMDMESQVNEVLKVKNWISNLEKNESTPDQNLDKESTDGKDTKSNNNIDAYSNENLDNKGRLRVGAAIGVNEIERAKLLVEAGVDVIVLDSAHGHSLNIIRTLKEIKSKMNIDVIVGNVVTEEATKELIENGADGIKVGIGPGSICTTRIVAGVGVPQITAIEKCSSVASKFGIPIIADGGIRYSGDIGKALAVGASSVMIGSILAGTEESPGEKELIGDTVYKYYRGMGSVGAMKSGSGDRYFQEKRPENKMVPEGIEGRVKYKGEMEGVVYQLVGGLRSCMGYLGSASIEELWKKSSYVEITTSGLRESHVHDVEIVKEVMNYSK
How it was run: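 Enzyme (10 nM) pre-incubated with inhibitor 5 min at room temperature before adding substrates (150 μM IMP, 300 μM NAD). Inhibitor range 25 pM–5 μM. NADH read by fluorescence. Initial velocities averaged over quadruplicates. IC50 from vi/vo, mean ± SD of three independent determinations.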

[3] = biological target: T2, Inosine-5'-monophosphate dehydrogenase; assay: Inhibition of Cryptosporidium parvum recombinant IMPDH expressed in Escherichia coli TX685 assessed as NADH production by fluorescence assay in presence of 0.05% fatty acid free bovine serum albumin
How it was run: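 Same IMP→XMP fluorescence (NADH) assay, with 0.05% fatty acid free BSA added. Conditions: 10 nM enzyme, 5 min room-temperature pre-incubation with inhibitor, then 150 μM IMP and 300 μM NAD. IC50 from three independent experiments, mean ± SD.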

[4] = biological target: T3, Inosine-5'-monophosphate dehydrogenase (Cryptosporidium parvum) (UniProt Q8T6T2); assay: Ratio of campaign IC50 to compound IC50 for Cryptosporidium parvum recombinant IMPDH expressed in Escherichia coli TX685 in absence of 0.05% fatty acid free bovine serum albumin
T3 sequence (whole entry): T2 sequence (Q8T6T2 whole entry)

[5] = biological target: T1, Inosine-5'-monophosphate dehydrogenase 2; assay: Inhibition of human recombinant IMPDH2 expressed in Escherichia coli guaB assessed as NADH production by fluorescence assay
[6] = biological target: T2, Inosine-5'-monophosphate dehydrogenase; assay: Inhibition of Cryptosporidium parvum recombinant IMPDH expressed in Escherichia coli guaB assessed as NADH production by fluorescence assay
How it was run: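 E. coli-expressed CpIMPDH at 10 nM, preincubated with inhibitor (25 pM - 5 μM) for 5 min at room temperature before adding 150 μM IMP and 300 μM NAD. NADH read by fluorescence from initial velocities, in quadruplicate. IC50 ± SD from three independent runs, some also with 0.05% fatty-acid-free BSA.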

Ratio IC50 [4] | Compound | inhibition [1] | IC50 [2] | IC50 [3] | IC50 [5] | EC50 [6]
– | O=C(Nc1ccc(Cl)cc1)C(Oc1cccc2ccccc12)c1ccccc1 (configuration not stated) | < 10% | > 5 µM | – | – | –
– | C[C@@H](Oc1cccc2ncccc12)c1cn(-c2ccc(Cl)cc2)nn1 | < 10% | 0.009 µM | 0.03 µM | – | –
– | CC(Oc1ccnc2ccccc12)C(=O)Nc1ccc(Cl)cc1 (configuration not stated) | < 10% | 0.66 µM | 0.86 µM | – | –
3 | CC(Oc1cccc2ccccc12)C(=O)Nc1ccc(Cl)cc1 (configuration not stated) | < 10% | 1.06 µM | 1.64 µM | – | –
– | CC(Oc1ccnc2ccccc12)c1cn(-c2ccc(Cl)c(Cl)c2)nn1 (configuration not stated) | < 10% | 0.02 µM | 0.7 µM | – | –
– | CC(C)C(Oc1cccc2ccccc12)C(=O)Nc1ccc(Cl)cc1 (configuration not stated) | < 10% | 0.71 µM | 0.83 µM | – | –
– | C[C@@H](Oc1ccnc2ccccc12)c1cn(-c2ccc(C#N)c(Cl)c2)nn1 | < 10% | 0.031 µM | 1.1 µM | – | –
– | O=C(Nc1ccc(Cl)cc1)C(Oc1cccc2ccccc12)C1CC1 (configuration not stated) | < 10% | > 5 µM | – | – | –
– | CC(Oc1cccc2ccccc12)c1cn(-c2ccc(Cl)cc2)nn1 (configuration not stated) | < 10% | 0.13 µM | 0.78 µM | – | –
– | CC(Oc1cccc2ccccc12)c1cn(-c2ccccc2Cl)nn1 (configuration not stated) | < 10% | > 5 µM | – | – | –
– | CC(Oc1cccc2c1ccc[n+]2[O-])c1cn(-c2ccc(Cl)cc2)nn1 (configuration not stated) | < 10% | 0.044 µM | 0.059 µM | – | –
– | CC(Oc1cc[n+]([O-])c2ccccc12)c1cn(-c2ccc(Cl)c(Cl)c2)nn1 (configuration not stated) | < 10% | 0.018 µM | 0.042 µM | – | –
– | C[C@@H](Oc1cc[n+]([O-])c2ccccc12)c1cn(-c2ccc(Cl)cc2)nn1 | < 10% | 0.013 µM | 0.05 µM | – | –
– | CC(Oc1ccc(Cl)c2ccccc12)c1cn(-c2ccc(Cl)cc2)nn1 (configuration not stated) | < 10% | 0.087 µM | 3.9 µM | – | –
– | CC(Oc1ccnc2ccccc12)c1cn(-c2ccc(C#N)c(Cl)c2)nn1 (configuration not stated) | < 10% | 0.04 µM | 1.4 µM | – | –
– | CC(Oc1ccnc2ccccc12)c1cn(-c2ccc(Cl)cc2)nn1 (configuration not stated) | < 10% | 0.024 µM | 0.23 µM | – | –
– | CC(Oc1cc[n+]([O-])c2ccccc12)c1cn(-c2ccc(Cl)cc2)nn1 (configuration not stated) | < 10% | 0.029 µM | 0.05 µM | – | –
– | CC(Oc1ccccc1)C(=O)Nc1ccc(Cl)cc1 (configuration not stated) | – | 3.3 µM | – | > 50 µM | 3.3 µM
– | Clc1ccc(-n2cc(COc3ccnc4ccccc34)nn2)cc1 | < 10% | 0.44 µM | 0.48 µM | – | –
– | CC(C)C(Oc1cccc2ccccc12)c1cn(-c2ccc(Cl)cc2)nn1 (configuration not stated) | < 10% | > 5 µM | – | – | –
– | C[C@H](Oc1ccnc2ccccc12)c1cn(-c2ccc(C#N)c(Cl)c2)nn1 | < 10% | 0.6 µM | 2.3 µM | – | –
– | C[C@H](Oc1ccnc2ccccc12)c1cn(-c2ccc(Cl)c(Cl)c2)nn1 | < 10% | 0.13 µM | 0.88 µM | – | –
– | CC(Oc1ccnc2ccccc12)c1cn(-c2ccc(C#N)cc2)nn1 (configuration not stated) | < 10% | 0.14 µM | 0.34 µM | – | –
– | C[C@@H](Oc1cccc2c1ccc[n+]2[O-])c1cn(-c2ccc(Cl)cc2)nn1 | < 10% | 0.024 µM | 0.052 µM | – | –
– | C[C@@H](Oc1ccnc2ccccc12)c1cn(-c2ccc(Cl)c(Cl)c2)nn1 | < 10% | 0.009 µM | 0.65 µM | – | –
